This is an account of results in article PMC8771160 (Oncology Reports, 2022).

One series relates to BC3. Description: Cell proliferation assay. It is filed as cell-based. The note with it: KSHV (+) cell line BC3, 24 h. In short, it runs like this: (§1)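 PEL lines, KSHV-negative B-lymphoma lines or PBMCs were seeded at 1×10^4 cells/well and cultured with or without test compound at 37°C for 24 h. Cell Count Reagent SF was added (10 µl to 90 µl suspension) for 2 h at 37°C, and OD was read at 450 nm. Viability is expressed as % of untreated cells.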

The subject of the next series is HIV RT. The note with it: cited from earlier work.
In series [1] the test system is KSHV-uninfected B cell lines. Description: Cell proliferation assay, KSHV-uninfected B cell lines as a group. It is filed as cell-based. The note with it: 6.25 and 12.5 µM, 24 h. In short, it runs like this:
as §1

The subject of another series is Ramos. Description: Cell proliferation assay. In kind it is cell-based. The conditions noted are these: KSHV (−) cell line Ramos, 24 h. The method in brief: as §1
A further series deals with HCV NS5B. The conditions noted are these: cited from earlier work.
The subject of series [2] is influenza virus endonuclease. The conditions noted are these: cited from earlier work.
The test system of the next series is BCBL1. Description: Cell proliferation assay. It is filed as cell-based. The note with it: KSHV (+) cell line BCBL1, 24 h. In short, it runs like this:
as §1

In the next series the test system is DG75. Briefly: Cell proliferation assay. The note with it: KSHV (−) cell line DG75, 24 h. It is filed as cell-based. The method in brief:
as §1

In a further series the test system is HBL6. Description: Cell proliferation assay. The note with it: KSHV (+) cell line HBL6, 24 h. It is filed as cell-based. The method in brief:
as §1

Series [3] concerns cancer cell proliferation. The conditions noted are these: cited from earlier work.

Usually CC50 stands for the concentration at which the toxic effect on the cells reaches its halfway point. A higher CC50 goes with better tolerance by the cells. For “1,1,1′,1′-tetramethyl [60]fullerenodipyrrolidinium diiodide [Derivative #1]”, the CC50 in the series on BC3 is 15.5 µM; in the series on Ramos, 24.9 µM; in the series with BCBL1 it was above 25 µM; in the series with DG75 it was 23.4 µM; in the series with HBL6 it was 19.7 µM. Moreover, in the series with HIV RT, the “HIV RT inhibitory activity” value is “displayed HIV RT inhibitory activity”. For the same substance, the “viability of DG75 and Ramos cells compared with the controls” value in series [1] is “increased the viability”. Besides, the “HCV NS5B inhibitory activity” value with HCV NS5B is “inhibiting”. The “influenza virus endonuclease inhibitory activity” value in [2] is “inhibitory activities”. In addition, in series [3], the cancer cell proliferation result is “suppressed cancer cell proliferation”.
